Measured values: publication PMC3071016 (Biochimica et biophysica acta, 2010)
Substitutions are numbered along the chain they refer to. Marks after values point to notes of the source that are not given here. One block for each compound: values may come before it. Starred links: 1 amine or outer side, 2 acyl side, 3 side chain; linkers in the order of their positions; H or OH if unused. Non-standard residues stand in square brackets, D forms with d. Residues, ends and D or L forms follow the SMILES beside them. *: point of attachment. X2 = CN(C)c1ccc2c(-c3ccc(C(=O)*)cc3C(=O)[O-])c3ccc(=[N+](C)C)cc-3oc2c1; Isoquinoline5sulfonyl = O=S(=O)(c1cccc2cnccc12)*; X1 = O=C(CCCCCNCCN[*:1])[*:2]

What was measured:
PKGIα [1] = molecular target: T1, PKGIα (Bos taurus, UniProt P00516); experiment: FI displacement assay; assay type: binding, bovine
T1 sequence (P00516 1-671): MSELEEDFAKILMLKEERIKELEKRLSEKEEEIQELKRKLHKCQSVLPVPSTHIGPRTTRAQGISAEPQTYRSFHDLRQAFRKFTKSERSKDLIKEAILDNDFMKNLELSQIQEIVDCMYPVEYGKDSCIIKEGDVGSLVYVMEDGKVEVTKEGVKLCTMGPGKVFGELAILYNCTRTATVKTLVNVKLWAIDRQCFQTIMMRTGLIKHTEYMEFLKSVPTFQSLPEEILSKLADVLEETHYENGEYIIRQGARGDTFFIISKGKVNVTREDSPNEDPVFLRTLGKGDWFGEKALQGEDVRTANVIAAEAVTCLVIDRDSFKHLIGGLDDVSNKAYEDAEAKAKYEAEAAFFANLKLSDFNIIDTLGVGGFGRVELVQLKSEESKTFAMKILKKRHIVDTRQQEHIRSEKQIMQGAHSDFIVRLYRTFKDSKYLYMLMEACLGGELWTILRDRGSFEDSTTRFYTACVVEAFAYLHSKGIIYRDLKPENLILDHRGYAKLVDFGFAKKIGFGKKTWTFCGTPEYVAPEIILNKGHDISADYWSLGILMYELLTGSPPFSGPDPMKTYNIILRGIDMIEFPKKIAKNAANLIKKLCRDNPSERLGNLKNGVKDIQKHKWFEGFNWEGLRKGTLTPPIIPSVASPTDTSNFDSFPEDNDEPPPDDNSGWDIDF

PKGIα [2] = molecular target: T2, PKGIα (Homo sapiens, UniProt Q13976); experiment: FA displacement assay; assay type: binding; conditions: for log IC50, PKGIα, FA (displacement): displacement of ARC-1059 (2 nM) from PKGIα (4 nM), cGMP 1 μM, logarithm of IC50
T2 sequence (Q13976 1-671): T1 sequence (P00516 1-671) with K265T, N275S

PKGIα [3] = conditions: reported in the literature; cited from earlier work
PKGIα [4] = molecular target: T1, PKGIα; experiment: Radioactive inhibition assay; assay type: biochemical, bovine
PKAc = PKAc (Homo sapiens, UniProt P17612); conditions: 100 μM ATP and 30 μM TAMRA-Kemptide substrate; logarithm of IC50; cited from earlier work
[5] = tested on: vascular smooth muscle cells in intact cerebral arteries; experiment: Fluorescence imaging of vascular smooth muscle cells in intact arteries; assay type: cell-based, rat
Summary of the method: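 Isolated intact rat cerebral arteries incubated at room temperature in Hepes buffer with the TAMRA-labelled test compound (100 nM, 1 μM or 10 μM) for 20, 40 or 60 min, then washed 3 times. Imaged by confocal scanning laser microscopy at 20× and 40×, with TAMRA excited at 568 nm (krypton–argon laser). Fluorescein-labelled reference peptide (2 μM) with TOTO-3 nuclear stain (488/647 nm excitation) used as reference.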

PKGIα [6] = molecular target: T2, PKGIα; experiment: FA direct binding assay; conditions: addition of cGMP in the absence of Mg2+

IC50 (PKGIα [1]): 1100 nM
IC50 (PKGIα [2]): 3020 nM
Structure (SMILES): O=S(=O)(NCCNCC=Cc1ccc(Br)cc1)c1cccc2cnccc12 [H89, N-[2-(p-bromocinnamylamino)ethyl]-5-isoquinoline-sulfonamide]
Ki (PKGIα [3]): 480 nM

Structure (SMILES): COC(=O)[C@@]1(OC)C[C@H]2O[C@]1(C)n1c3ccccc3c3c4c(c5c6ccccc6n2c5c31)C(=O)N(C)C4 [KT-5823]
displacement of ARC-1059 from its complex with PKGIα (PKGIα [2]; assay format not stated): failed to displace ARC-1059

Structure (SMILES): Nc1ncnc2c1ncn2[C@@H]1O[C@H](COP(=O)(O)OP(=O)([O-])OP(=O)([O-])O)[C@@H](O)[C@H]1O.[Mg+2] [MgATP]
log IC50, PKGIα, FA (displacement) (PKGIα [2]): −2.35 (0.08)

Structure (SMILES): Nc1ncnc2c1ncn2[C@@H]1O[C@H](COP(=O)(O)OP(=O)(O)OP(=O)(O)O)[C@@H](O)[C@H]1O [ATP]
log IC50, PKGIα, FA (displacement) (PKGIα [2]): −2.02 (0.33)
Km (PKGIα [4]; PKGIα-catalysed phosphorylation): 20 µM

log IC50, PKGIα, Inhibition (PKGIα [4]; 100 μM ATP and 11 μM TQAKRKKSLAMA substrate, presence of cGMP, logarithm of IC50): −6.85 (0.02)
IC50 (PKGIα [4]; read-out: inhibition IC50, 100 μM ATP, 11 μM substrate peptide, presence of cGMP): 141 nM
Structure (SMILES): NCCNS(=O)(=O)c1cccc2cnccc12 [H9]
log IC50, PKAc, Inhibition (PKAc): −5.43 ^b [36]
Ki (PKGIα [3]): 870 nM

IC50 (PKGIα [1]): 251000 nM
Structure (SMILES): CSCC[C@H](NC(=O)[C@H](C)NC(=O)[C@H](CC(C)C)NC(=O)[C@H](C)NC(=O)[C@H](CCCCN)NC(=O)[C@H](CCCCN)NC(=O)[C@H](CCCNC(=N)N)NC(=O)[C@H](CCCCN)NC(=O)[C@H](C)NC(=O)[C@H](CCC(N)=O)NC(=O)[C@@H](N)[C@@H](C)O)C(=O)N[C@@H](C)C(N)=O [WW21]

Structure (SMILES): CN(C)c1ccc2c(-c3ccc(C(=O)NCCCC[C@@H](NC(=O)[C@@H](CCCNC(=N)N)NC(=O)[C@@H](CCCNC(=N)N)NC(=O)[C@@H](CCCNC(=N)N)NC(=O)[C@@H](CCCNC(=N)N)NC(=O)[C@@H](CCCNC(=N)N)NC(=O)[C@@H](CCCNC(=N)N)NC(=O)CCCCCNCCNS(=O)(=O)c4cccc5cnccc45)C(N)=O)cc3C(=O)[O-])c3ccc(=[N+](C)C)cc-3oc2c1 [ARC-1059, H9-Hex-(D-Arg)6-[D-Lys(TAMRA)]-NH2] (Isoquinoline5sulfonyl-[X1][dR][dR][dR][dR][dR][dR][dK](X2)-NH2)
internalization in smooth muscle tissue, concentration dependence ([5]; 100 nM, 1 μM or 10 μM): not well observable at concentrations lower than 1 μM
incubation time after which internalization into tissue cells was observable ([5]; 10 μM, nucleus not yet stained): 20 min
internalization into vascular smooth muscle cells ([5]; intact pial arteries from rat brain, incubation 20, 40 or 60 min at room temperature): internalized into vascular smooth muscle cells
increase of affinity towards PKGIα by addition of cGMP (PKGIα [6]): 8 fold
